Among the data in ChEMBL document CHEMBL4513216, “Probing the Open Global Health Chemical Diversity Library for Multistage-Active Starting Points for Next-Generation Antimalarials” (ACS Infect Dis, 2020) are cytotoxicity values, retold here.

A short description of this data set: Toxicity liver stage against HepG2, at 10uM. The class given is cell-based. Also noted: test concentration 10 uM, cell line HepG2-A16-CD81EGFP. Particulars: human, HepG2-A16-CD81EGFP cells; read-out: INHIBITION
The essentials:
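Uninfected HepG2-A16-CD81EGFP cells, 3 × 10^3 per well, 1536-well, plated on prespotted compound at 10 μM final, parasite-free screening media added to match infected plates; puromycin 10 μM positive, DMSO 0.5% negative; run in parallel with 48 h PbLuc assay at 37 °C, 5% CO2; viability by CellTiter-Glo luminescence, normalized to controls.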
Turning to `CCN1C[C@H]2CCN(C(=O)C3CCCO3)CC[C@H]2S1(=O)=O` (stereo partly specified), the cytotoxicity at 10 µM was 18%. As to `COc1ccnc(N2CCCN(C(=O)Cc3ccc(C)s3)CC2)n1`, the cytotoxicity at 10 µM is -2.12%. Regarding `COC(=O)C1(NCC(=O)Nc2cc(C)ccc2OC)CCCCC1`, the cytotoxicity at 10 µM came to 4.02%. The same measure for `Cc1cc(F)ccc1CN1CCCC2(C1)OCCO2`: -11.8%; for `CC(=O)N1CCn2c(nnc2C2CCCCN2Cc2ccccc2Cl)C1` (stereo unspecified): 10.6%. Take `Cc1nc(CCNC(C)c2ccc3c(c2)OCCCO3)cs1` (stereo unspecified): the cytotoxicity at 10 µM was 3.3%. In the case of `CCc1nnsc1C(=O)N1CCCC(COc2ccc(F)cc2)C1` (stereo unspecified) it was -155%; in that of `COc1ccc(OC)c(C(C)NS(=O)(=O)c2cn(C)nc2C)c1` (stereo unspecified), 8.35%; in that of `O=C(NCC(F)F)c1cnc(C2CCCN2)cn1` (stereo unspecified), 0.13%. In the case of `CN1CCN(C(=O)Cc2csc(-c3ccsc3)n2)C(c2ccccc2)C1` (stereo unspecified), the cytotoxicity at 10 µM is -8.38%.

For the molecule `CC(CO)CSc1ncnc2[nH]ncc12` (stereo unspecified), the cytotoxicity at 10 µM was -12.3%.

With `CCc1nc(-c2cncnc2C2CCNC2)no1` (stereo unspecified), the cytotoxicity at 10 µM was 1.45%.

For `Cc1ccc(OCCCNC(=O)NC(C)c2nncn2C)cc1` (stereo unspecified), the cytotoxicity at 10 µM is -3.83%. With `Cc1nc(CN2CCCC(c3cnccn3)C2)cs1` (stereo unspecified), the cytotoxicity at 10 µM is -4.18%. In the case of `CC(C)CNC(=O)[C@H]1CCS(=O)(=O)[C@@H]2CN(c3ncccn3)C[C@H]12` it was -110%; in that of `O=S(=O)(N1CCC(n2cccc2)CC1)N1CCCC1c1ccco1` (stereo unspecified), 12.7%; in that of `Cc1nccc(NCc2cncc3c2CCN(S(C)(=O)=O)C3)n1`, -99.4%. As to `CCOC[C@H]1CC[C@H]2[C@H](CCN2Cc2c(C)noc2C)O1`, the cytotoxicity at 10 µM was 3.23%. `CCS(=O)(=O)N1CC[C@H]2O[C@H](c3nc(C)no3)CC[C@H]21`: the cytotoxicity at 10 µM was found to be 6.73%. On to `Cc1nn(C)c(C)c1NC(=O)c1cccc(CN2CC[C@H](O)C2)c1`, for which the cytotoxicity at 10 µM came to 1.08%. The same measure for `CCc1cccc(OC2CN(C(=O)[C@@H](N)[C@@H](C)O)C2)c1`: -3.92%; for `COc1ccc(-n2ncc(C(C)NC3Cc4ccccc4C3)c2C)cc1` (stereo unspecified): -6.32%.

For `Cn1cccc1C(=O)N1CCCC2(CCCN2Cc2cccnc2)C1` (stereo unspecified), the cytotoxicity at 10 µM turned out to be 2.88%.

Take `Cc1cnn(CCNc2nc(C)cc(N(C)C)n2)c1`: the cytotoxicity at 10 µM came out at 5.36%. Turning to `Cc1cccc(COC2COC3(CCN(S(C)(=O)=O)CC3)C2)n1` (stereo unspecified), the cytotoxicity at 10 µM stood at 8.98%. In the case of `CCc1cnc(C(C)NC(=O)N2CCCN(CC(F)F)CC2)s1` (stereo unspecified) it was -0.423%. As to `COCCOc1ccc(NC(=O)C2CC(=O)N(C(C)C)C2)cn1` (stereo unspecified), the cytotoxicity at 10 µM is -17.6%. In the case of `Cc1ccnc(C2CN(Cc3ccc(-c4ccccc4C(=O)O)o3)C2)n1` it was 2.51%; in that of `c1ccc(-c2ncc3c(n2)C2(CCN(c4ncccn4)C2)COC3)cc1` (stereo unspecified), 1.36%; in that of `CCNC(=O)N1CCC(NC(=O)NCCc2cc(F)cc(F)c2)C1` (stereo unspecified), -43.4%. The same measure for `COCc1nn(CC2CC2)c2c1CN(C(=O)c1ccno1)CC2`: 10.4%; for `O=C(CCCc1ccccn1)N1CCCC(n2cccn2)C1` (stereo unspecified): -10.7%; for `Cc1noc(C)c1C(=O)N1CCCC(c2c(C)c(=O)nc3n2CCC3)C1` (stereo unspecified): -21.1%. Consider `O=S(=O)(NCC1CCN(c2cnccn2)CC1)c1c(F)cccc1F`, for which the cytotoxicity at 10 µM was 10.4%. As to `CCc1ccc(C(=O)N2CCCn3nnc(Cn4cccn4)c3C2)cc1`, the cytotoxicity at 10 µM amounted to 7.8%. In the case of `CN(c1ncc(S(N)(=O)=O)s1)C1CCc2ccccc2C1` (stereo unspecified), the cytotoxicity at 10 µM was determined as 11.1%. Regarding `COC(=O)[C@@H]1Cc2c[nH]c3cccc(c23)[C@H](CC(C)C)N1`, the cytotoxicity at 10 µM was 9.57%. As to `COCCN1C[C@@H](C)[C@@]2(COCCN(C(=O)c3ccno3)C2)C1`, the cytotoxicity at 10 µM was found to be 7.4%. `O=C(c1cnco1)N1C[C@@H]2CC[C@H](Oc3ccccc3F)[C@@H]2C1`: the cytotoxicity at 10 µM amounted to 5.22%. In the case of `Cc1cc(C)c(CNC(=O)NCc2ccc3c(c2)CCC3)c(=O)[nH]1` it was 10.4%.

Consider `CCN(CC1CCOC1)S(=O)(=O)Cc1ccccc1Cl` (stereo unspecified), for which the cytotoxicity at 10 µM was -0.768%. As to `Cc1c(C(=O)NCC2CCN(Cc3ccco3)C2)[nH]c2ccccc12` (stereo unspecified), the cytotoxicity at 10 µM is 6.32%. Consider `COCCc1noc(C2CCN(S(=O)(=O)c3cccs3)CC2)n1`, for which the cytotoxicity at 10 µM was determined as 7.51%.

With `CC(NCC1CCS(=O)(=O)CC1)c1cccc(OC(F)F)c1` (stereo unspecified), the cytotoxicity at 10 µM is -5.16%.

In the case of `CS(=O)(=O)c1ccc2c(c1)nc1n2[C@@H](CNCc2cccnc2)COC1`, the cytotoxicity at 10 µM was -2.68%.

For `CC(C(=O)NC1(C#N)CCCCC1)N1CCc2c(ncn2C)C1` (stereo unspecified), the cytotoxicity at 10 µM was 7.04%. With `O=S(=O)(c1ccc(F)c(F)c1)n1cc(Cl)cn1`, the cytotoxicity at 10 µM was 4.66%. With `Cc1nc(-c2ccsc2)ccc1C(=O)NCCC(=O)N1CCCC1`, the cytotoxicity at 10 µM is -9.57%. The same measure for `O=C(NCCC(=O)N1CCCc2ccccc21)c1c(F)cccc1F`: -14.5%. Take `CC(C)Cc1ccc(C(=O)Cn2cnnc2[S+](C)[O-])cc1` (stereo unspecified): the cytotoxicity at 10 µM was -7.08%. As to `Cc1nc2ccccc2nc1CN1CCCC1Cn1cccn1` (stereo unspecified), the cytotoxicity at 10 µM is -31.4%. With `CCn1nnc2c1C(COCCN(C)C)CN(S(=O)(=O)CC)C2` (stereo unspecified), the cytotoxicity at 10 µM was -4.38%. In the case of `CCOc1ccc(S(=O)(=O)C(C)C(=O)Nc2cc(C)no2)cc1` (stereo unspecified) it was 5.07%; in that of `O=C(c1ccccn1)N1Cc2nccn2CC(COc2cccnc2)C1` (stereo unspecified), -9.52%. Take `CCS(=O)(=O)N1CC[C@H]2[C@H]1CC(=O)N2Cc1csc(C)n1`: the cytotoxicity at 10 µM was -133%.

As to `O=C(c1ccc(-n2cnnc2)nc1)N1CCCC(O)(CO)CC1` (stereo unspecified), the cytotoxicity at 10 µM is -0.274%. Consider `CC(Oc1ccccc1C(F)(F)F)C(=O)NCCNC(=O)C1CC1` (stereo unspecified), for which the cytotoxicity at 10 µM is 6.91%.

For the molecule `Cc1cc2c(cc1C(=O)N1CCC3(CC(=O)NC3=O)C1)OCCO2` (stereo unspecified), the cytotoxicity at 10 µM was 7.15%.

As to `O=C(N[C@@H]1CCC[C@@H](n2ccnc2)[C@@H]1O)c1ccc2c(c1)CCCC2`, the cytotoxicity at 10 µM was -11.3%. `Cc1nn(CC(=O)Nc2ccon2)c(C)c1Br`: the cytotoxicity at 10 µM worked out at 9.62%. Take `CN1CCC(Cc2nc(-c3cnccn3)n(Cc3ccccc3)n2)CC1`: the cytotoxicity at 10 µM was found to be 1.21%. Turning to `CC(C)Oc1ncccc1CNC(=O)NC1CCOc2ccccc21` (stereo unspecified), the cytotoxicity at 10 µM is -3.16%. In the case of `c1ccc(-c2nnc(CNCC3CCCN3c3cccnn3)o2)cc1` (stereo unspecified) it was -10.5%; in that of `CN1CCC(N(CCc2ccccc2)C(=O)COCC2CCCO2)CC1` (stereo unspecified), -148%.

With `O=C(CCNC(=O)c1ccoc1)Nc1cc(F)cc(F)c1`, the cytotoxicity at 10 µM is -7.41%. With `CC(C)(C)c1n[nH]cc1CNC1CCC(C(F)(F)F)CC1` (stereo unspecified), the cytotoxicity at 10 µM is 4.25%. The same measure for `CCN(CC)S(=O)(=O)N1CCC(c2nccn2Cc2ccccn2)CC1`: 0.136%. Regarding `NC(=O)c1cc(C2CCCN(C(=O)CCc3ccccn3)C2)n[nH]1` (stereo unspecified), the cytotoxicity at 10 µM was -8.47%. Take `COc1ccc2c(c1)CN(c1nc(C)cc(C)n1)CC2`: the cytotoxicity at 10 µM was -0.734%. `c1ccc(Cc2nnc(CN3CCc4cncnc4C3)o2)cc1`: the cytotoxicity at 10 µM was -4.48%.

With `Nc1nc(CN2CCCC(Cn3cncn3)C2)nc2ccccc12` (stereo unspecified), the cytotoxicity at 10 µM was -8.21%. The same measure for `COCCN1CCC2(CCN(Cc3nccs3)CC2)C1=O`: -4.36%.

Regarding `COCCN(CC1CCCN(C2Cc3ccccc3C2)C1)C(=O)COC` (stereo unspecified), the cytotoxicity at 10 µM is -5.98%. In the case of `O=C(Cc1ccc2c(c1)CCO2)N1CCN(c2cnccn2)CC1`, the cytotoxicity at 10 µM was -11.3%. In the case of `O=C(NCC1=CCCCC1)C(c1cccnc1)N1CCOCC1` (stereo unspecified), the cytotoxicity at 10 µM was -8.4%. Regarding `Cc1csc(C2(NCC(O)COc3ccc(F)cc3)CCC2)n1` (stereo unspecified), the cytotoxicity at 10 µM is 14.9%. For `COc1cn(CC(N)=O)c(CSc2nccc(C)n2)cc1=O`, the cytotoxicity at 10 µM was -12.1%. The same measure for `Cc1cc(C(F)(F)F)n2nc(C3CCCN(S(C)(=O)=O)C3)cc2n1` (stereo unspecified): 1.49%; for `c1ccc2c(c1)CCC21CN(CCc2ccncc2)CCO1` (stereo unspecified): -0.934%; for `c1cc(-c2nnc(C3CCCN(CC4CCCCC4)C3)o2)ccn1` (stereo unspecified): -12.1%. In the case of `CCn1cnnc1CNC(=O)NCC(C(C)C)N1CCC(C)CC1` (stereo unspecified) it was -4.65%. As for `c1cnc2nc(N3CCCC3c3nnc4n3CCCCC4)ccc2n1` (stereo unspecified), the cytotoxicity at 10 µM was 4.21%.

In the case of `CN(C)CCNC(=O)Cc1cccc(I)c1`, the cytotoxicity at 10 µM is -3.23%.

Consider `Cc1nc(C)c(C(=O)N2CCc3nnc(C4CCCN4C)n3CC2)s1` (stereo unspecified), for which the cytotoxicity at 10 µM was -4.34%. For the molecule `COc1ccc(-c2cc(N)on2)cc1`, the cytotoxicity at 10 µM was -12.8%.

Consider `Cc1cc(N2CCCC(OC(=O)CCc3cnn(C)c3)C2)nc(C)n1` (stereo unspecified), for which the cytotoxicity at 10 µM is 0.127%. As to `CN(C)Cc1nnc(C2CCCN(c3nccc4ccccc34)C2)n1C` (stereo unspecified), the cytotoxicity at 10 µM was -0.928%.

In the case of `CC1(C)[C@H](Cc2cc(CO)on2)C[C@@H]1NCc1ccc(CO)o1`, the cytotoxicity at 10 µM is -12.4%.

With `Cc1cc(C)n(CC2CN(CC(=O)NCc3ccccn3)CCO2)n1` (stereo unspecified), the cytotoxicity at 10 µM is -5.07%. For `O=C(Cc1ccccc1)N1C[C@@H]2OCCN(CC3CCCO3)[C@@H]2C1` (stereo partly specified), the cytotoxicity at 10 µM is -3.09%. Regarding `Cc1ccc(N2CCCN(C(=O)CCCn3ccnc3C)CC2)nn1`, the cytotoxicity at 10 µM is -3.83%. Regarding `Cc1nc(CCC(N)=O)cc(C2CCCN2S(C)(=O)=O)n1` (stereo unspecified), the cytotoxicity at 10 µM is -5.32%.

For the molecule `Cc1nn(CC(C)C)c(N(C)C)c1CNCc1ccc(CO)c(F)c1`, the cytotoxicity at 10 µM is -14.4%. Turning to `CNS(=O)(=O)CC1CCCN1c1ccc(Br)cn1` (stereo unspecified), the cytotoxicity at 10 µM worked out at 3.1%. Turning to `N#Cc1cc(NC(=O)c2ccccc2)ccc1N1CCC(O)CC1`, the cytotoxicity at 10 µM is -9.55%. As to `CNC(=O)c1n[nH]c2c1C(c1cccc3[nH]ccc13)CC(=O)N2` (stereo unspecified), the cytotoxicity at 10 µM was 4.06%.
